Molecules are shown by their SMILES. Calls of active or inactive are those of the source. No cut-off for these calls is given here.

Experimental findings from ChEMBL document CHEMBL2346499, “Small molecule modulators of Wnt/β-catenin signaling” (Bioorg Med Chem Lett, 2013) are described below.

Assay [1] deals with Frizzled-1 (Homo sapiens) (UniProt Q9UP38). Nature of the assay: Induction of internalization of Frizzled1-GFP (unknown origin) expressed in human U2OS cells at 12.5 uM after 6 hrs by confocal microscopy. Type of assay: cell-based.
A short description of assay [2]: Induction of Wnt3A/beta-catenin signaling in HEK293 cells after 8 hrs by TOPflash reporter assay. Conditions: Homo sapiens. In kind it is cell-based. In outline: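 HEK293 cells carrying TOPflash reporter, treated with or without Wnt3A conditioned medium (5% as reference sample) plus compound at the indicated concentrations for 8 hrs; luciferase read as relative luciferase units; significance versus Wnt3A-only sample by t test.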
(A reporter such as luciferase makes a cellular process visible.)

Chain of Frizzled-1 (Homo sapiens) (Q9UP38 70-647 limits assumed): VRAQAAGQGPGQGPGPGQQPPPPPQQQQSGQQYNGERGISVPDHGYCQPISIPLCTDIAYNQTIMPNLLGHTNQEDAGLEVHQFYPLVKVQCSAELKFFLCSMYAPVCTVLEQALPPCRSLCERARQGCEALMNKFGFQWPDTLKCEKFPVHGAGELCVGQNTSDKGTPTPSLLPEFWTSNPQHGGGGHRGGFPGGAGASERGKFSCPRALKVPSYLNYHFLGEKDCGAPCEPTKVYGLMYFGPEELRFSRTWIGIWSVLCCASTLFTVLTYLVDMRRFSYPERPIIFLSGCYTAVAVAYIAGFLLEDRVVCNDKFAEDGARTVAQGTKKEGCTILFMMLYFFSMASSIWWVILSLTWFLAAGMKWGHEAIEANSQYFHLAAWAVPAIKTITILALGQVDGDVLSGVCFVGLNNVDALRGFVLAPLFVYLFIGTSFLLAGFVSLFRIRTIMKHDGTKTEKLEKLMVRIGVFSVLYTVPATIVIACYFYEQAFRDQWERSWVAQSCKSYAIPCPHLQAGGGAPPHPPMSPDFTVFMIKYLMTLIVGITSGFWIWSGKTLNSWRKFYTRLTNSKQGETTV

Turning to `[N-]=[N+]=NCCOCCOCCOc1cc([N+](=O)[O-])ccc1NC(=O)c1cc(Cl)ccc1O`, the result in assay [1] was Active.
Regarding `O=C(Nc1ccc(NS(=O)(=O)c2ccc(Cl)cc2)cc1Cl)c1cc(Cl)ccc1O`, in assay [2], the Activity entry was “Dose-dependent effect”. Besides, the outcome in assay [1] was inactive.
Regarding `O=C(Nc1cc(Cl)cc(Cl)c1O)c1c(O)c(Cl)cc(Cl)c1Cl`, the outcome in assay [1] was inactive.
Consider `O=C(Nc1ccccc1[N+](=O)[O-])c1cc(Cl)ccc1O`, for which the outcome in assay [1] was inactive.
For the compound `Nc1ccc(NC(=O)c2cc(Cl)ccc2O)c(Cl)c1`, in assay [1], the result was inactive.
Regarding `COc1ccc(Cl)cc1C(=O)Nc1ccc([N+](=O)[O-])cc1Cl`, the outcome in assay [1] was inactive.
Take `O=C(Nc1ccc([N+](=O)[O-])cc1Cl)c1cccc(Cl)c1`: in assay [1], the outcome was inactive.
Consider `O=C(Nc1cccc([N+](=O)[O-])c1)c1cc(Cl)ccc1O`, for which, in assay [1], the result was inactive.
Take `O=C(Nc1ccc([N+](=O)[O-])cc1)c1cc(Cl)ccc1O`: in assay [1], the result was Active.
On to `O=C(Nc1ccc([N+](=O)[O-])cc1Br)c1ccccc1O`, for which the outcome in assay [1] was Active.
For `Cc1cc(C(C#N)c2ccc(Cl)cc2)c(Cl)cc1NC(=O)c1cc(I)cc(I)c1O` (stereo not given), in assay [1], the result was inactive.
On to `O=C(Nc1ccc([N+](=O)[O-])cc1Cl)c1ccccc1O`, for which the result in assay [1] was Active.
Same read-out and setting: in the case of `O=C(Nc1ccc(Br)cc1)c1cc(Br)cc(Br)c1O` it was “inactive”.
With `[N-]=[N+]=Nc1ccc(NC(=O)c2cc(Cl)ccc2O)c(Cl)c1`, in assay [1], the outcome was Active.
Turning to `O=C(Nc1ccc([N+](=O)[O-])cc1Cl)c1cc(Br)ccc1O`, the result in assay [1] was Active.
As to `O=C(Nc1ccc(Oc2ccc(Cl)cc2)c(Cl)c1)c1cc(I)cc(I)c1O`, the result in assay [1] was inactive.
Regarding `O=C(Nc1ccc([N+](=O)[O-])cc1)c1cc(Br)ccc1O`, the outcome in assay [1] was Active.
In the case of `COc1cc([N+](=O)[O-])ccc1NC(=O)c1cc(Cl)ccc1O`, the outcome in assay [1] was Active.
For `O=C(Nc1ccc([N+](=O)[O-])cc1Cl)c1cc(Cl)ccc1O` [NICLOSAMIDE], the result in assay [1] was Active.
